Laboratory results: ChEMBL document CHEMBL1649446, “Comparative antipneumococcal activities of sulopenem and other drugs” (2009)
In brackets after ≈: the same amount, converted by molar mass.

Tests used:
Format in all cases: functional
[1] = system: Streptococcus pneumoniae; assay: Antimicrobial activity against Streptococcus pneumoniae isolate 3282 by agar dilution method
[2] = system: Streptococcus pneumoniae; assay: Antimicrobial activity against Streptococcus pneumoniae isolate 3374 by agar dilution method
In short: (§1)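 Agar dilution MIC on Mueller-Hinton agar with 5% sheep blood, inocula 10^4 CFU/spot; amoxicillin-clavulanate combined 1:2; S. pneumoniae ATCC 49619 quality control each run.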

[3] = system: Streptococcus pneumoniae; assay: Antimicrobial activity against Streptococcus pneumoniae 19A by agar dilution method; in short: as §1
[4] = system: Streptococcus pneumoniae; assay: Antimicrobial activity against Streptococcus pneumoniae isolate 2688 by agar dilution method; in short: as §1
[5] = system: Streptococcus pneumoniae; assay: Antimicrobial activity against Streptococcus pneumoniae 5 by time-kill analysis
In short: (§2)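 Time-kill in cation-adjusted Mueller-Hinton broth with 5% lysed horse blood; inocula 5 × 105 to 5 × 10^6 CFU/ml; drugs at MIC, 2× and 4× MIC; 35°C shaking water bath; viable counts at 0, 3, 6, 12 and 24 h. Bactericidal if ≥3 log10 CFU/ml (99.9%) reduction from original inoculum; 90% and 99% killing also scored.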

[6] = system: Streptococcus pneumoniae; assay: Antimicrobial activity against Streptococcus pneumoniae isolate 37 by agar dilution method; in short: as §1
[7] = system: Streptococcus pneumoniae; assay: Antimicrobial activity against Streptococcus pneumoniae isolate 3681 by agar dilution method; in short: as §1
[8] = system: Streptococcus pneumoniae; assay: Antimicrobial activity against Streptococcus pneumoniae 9 by time-kill analysis; in short: as §2
[9] = system: Streptococcus pneumoniae; assay: Antimicrobial activity against Streptococcus pneumoniae isolate 1384 by agar dilution method; in short: as §1
[10] = system: Streptococcus pneumoniae; assay: Antimicrobial activity against Streptococcus pneumoniae isolate 2880 by agar dilution method; in short: as §1
[11] = system: Streptococcus pneumoniae; assay: Antimicrobial activity against Streptococcus pneumoniae isolate 2617 by agar dilution method; in short: as §1
[12] = system: Streptococcus pneumoniae; assay: Antimicrobial activity against Streptococcus pneumoniae isolate 24 by agar dilution method
[13] = system: Streptococcus pneumoniae; assay: Antimicrobial activity against Streptococcus pneumoniae isolate 1564 by agar dilution method
[14] = system: Streptococcus pneumoniae; assay: Antimicrobial activity against Streptococcus pneumoniae isolate 3260 by agar dilution method
[15] = system: Streptococcus pneumoniae; assay: Antimicrobial activity against Streptococcus pneumoniae isolate 3275 by agar dilution method; in short: as §1
[16] = system: Streptococcus pneumoniae; assay: Antimicrobial activity against Streptococcus pneumoniae isolate 4747 by agar dilution method; in short: as §1
[17] = system: Streptococcus pneumoniae; assay: Antimicrobial activity against Streptococcus pneumoniae isolate 33 by agar dilution method; in short: as §1
[18] = system: Streptococcus pneumoniae; assay: Antimicrobial activity against Streptococcus pneumoniae isolate 3263 by agar dilution method
[19] = system: Streptococcus pneumoniae; assay: Antimicrobial activity against Streptococcus pneumoniae 2 by time-kill analysis
In short: as §2, with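 “12,” for “12 and”, “=” for “if”, “drop” for “reduction”, “90%/99%/99.9%” for “90% and 99%”, “scored per strain.” for “also scored.”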

[20] = system: Streptococcus pneumoniae; assay: Antimicrobial activity against Streptococcus pneumoniae 4 by time-kill analysis
In short: as §2, with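 “12,” for “12 and”, “=” for “if”, “drop” for “reduction”, “90%/99%/99.9%” for “90% and 99%”, “scored per strain.” for “also scored.”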

[21] = system: Streptococcus pneumoniae; assay: Antimicrobial activity against Streptococcus pneumoniae isolate 3458 by agar dilution method
[22] = system: Streptococcus pneumoniae; assay: Antimicrobial activity against Streptococcus pneumoniae 1 by time-kill analysis; in short: as §2
[23] = system: Streptococcus pneumoniae; assay: Antimicrobial activity against Streptococcus pneumoniae isolate 3791 by agar dilution method; in short: as §1
[24] = system: Streptococcus pneumoniae; assay: Antimicrobial activity against Streptococcus pneumoniae 8 by time-kill analysis
In short: as §2, with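 “12,” for “12 and”, “=” for “if”, “drop” for “reduction”, “90%/99%/99.9%” for “90% and 99%”, “scored per strain.” for “also scored.”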

[25] = system: Streptococcus pneumoniae; assay: Antimicrobial activity against Streptococcus pneumoniae isolate 1146 by agar dilution method; in short: as §1
[26] = system: Streptococcus pneumoniae; assay: Antimicrobial activity against Streptococcus pneumoniae isolate 3455 by agar dilution method
[27] = system: Streptococcus pneumoniae; assay: Antimicrobial activity against Streptococcus pneumoniae isolate 1397 by agar dilution method; in short: as §1
[28] = system: Streptococcus pneumoniae; assay: Antimicrobial activity against penicillin-susceptible Streptococcus pneumoniae by agar dilution method
[29] = system: Streptococcus pneumoniae; assay: Antimicrobial activity against Streptococcus pneumoniae isolate 3587 by agar dilution method
[30] = system: Streptococcus pneumoniae; assay: Antimicrobial activity against Streptococcus pneumoniae isolate 2874 by agar dilution method; in short: as §1
[31] = system: Streptococcus pneumoniae; assay: Antimicrobial activity against Streptococcus pneumoniae isolate 1394 by agar dilution method
[32] = system: Streptococcus pneumoniae; assay: Antimicrobial activity against Streptococcus pneumoniae isolate 3481 by agar dilution method; in short: as §1
[33] = system: Streptococcus pneumoniae; assay: Antimicrobial activity against Streptococcus pneumoniae isolate 4755 by agar dilution method; in short: as §1
[34] = system: Streptococcus pneumoniae; assay: Antimicrobial activity against Streptococcus pneumoniae isolate 1147 by agar dilution method; in short: as §1
[35] = system: Streptococcus pneumoniae; assay: Antimicrobial activity against Streptococcus pneumoniae isolate 1424 by agar dilution method; in short: as §1
[36] = system: Streptococcus pneumoniae; assay: Antimicrobial activity against Streptococcus pneumoniae 12 by time-kill analysis
In short: as §2, with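 “12,” for “12 and”, “=” for “if”, “drop” for “reduction”, “90%/99%/99.9%” for “90% and 99%”, “scored per strain.” for “also scored.”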

[37] = system: Streptococcus pneumoniae; assay: Antimicrobial activity against Streptococcus pneumoniae 6 by time-kill analysis
In short: as §2, with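 “12,” for “12 and”, “=” for “if”, “drop” for “reduction”, “90%/99%/99.9%” for “90% and 99%”, “scored per strain.” for “also scored.”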

[38] = system: Streptococcus pneumoniae; assay: Antimicrobial activity against Streptococcus pneumoniae 7 by time-kill analysis
In short: as §2, with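 “12,” for “12 and”, “=” for “if”, “drop” for “reduction”, “90%/99%/99.9%” for “90% and 99%”, “scored per strain.” for “also scored.”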

[39] = system: Streptococcus pneumoniae; assay: Antimicrobial activity against Streptococcus pneumoniae isolate 1055 by agar dilution method
[40] = system: Streptococcus pneumoniae; assay: Antimicrobial activity against Streptococcus pneumoniae isolate 3412 by agar dilution method; in short: as §1
[41] = system: Streptococcus pneumoniae; assay: Antimicrobial activity against Streptococcus pneumoniae isolate 2686 by agar dilution method; in short: as §1
[42] = system: Streptococcus pneumoniae; assay: Antimicrobial activity against Streptococcus pneumoniae 3 by time-kill analysis
In short: as §2, with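 “12,” for “12 and”, “=” for “if”, “drop” for “reduction”, “90%/99%/99.9%” for “90% and 99%”, “scored per strain.” for “also scored.”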

[43] = system: Streptococcus pneumoniae; assay: Antimicrobial activity against Streptococcus pneumoniae 11 by time-kill analysis
In short: as §2, with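 “12,” for “12 and”, “=” for “if”, “drop” for “reduction”, “90%/99%/99.9%” for “90% and 99%”, “scored per strain.” for “also scored.”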

[44] = system: Streptococcus pneumoniae; assay: Antimicrobial activity against Streptococcus pneumoniae 10 by time-kill analysis
In short: as §2, with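 “12,” for “12 and”, “=” for “if”, “drop” for “reduction”, “90%/99%/99.9%” for “90% and 99%”, “scored per strain.” for “also scored.”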

[45] = system: Streptococcus pneumoniae; assay: Antimicrobial activity against Streptococcus pneumoniae isolate 3346 by agar dilution method
[46] = system: Streptococcus pneumoniae; assay: Antimicrobial activity against penicillin-intermediate Streptococcus pneumoniae by agar dilution method
[47] = system: Streptococcus pneumoniae; assay: Antimicrobial activity against penicillin-resistant Streptococcus pneumoniae by agar dilution method; in short: as §1

Compound: C[C@@H](O)[C@H]1C(=O)N2C(C(=O)O)=C(S[C@H]3CC[S@@+]([O-])C3)S[C@H]12 [SULOPENEM]
- MIC [1]: 0.5 µg/mL (≈ 1.43 µM)
- MIC [2]: 0.25 µg/mL (≈ 0.715 µM)
- MIC50 [3]: 1 µg/mL (≈ 2.86 µM)
- MIC90 [3]: 2 µg/mL (≈ 5.72 µM)
- MIC [4]: 1 µg/mL (≈ 2.86 µM)
- MIC [5]: 1 µg/mL (≈ 2.86 µM)
- MIC [6]: 1 µg/mL (≈ 2.86 µM)
- MIC [7]: 0.25 µg/mL (≈ 0.715 µM)
- MIC [8]: 0.12 µg/mL (≈ 0.343 µM)
- MIC [9]: 0.25 µg/mL (≈ 0.715 µM)
- MIC [10]: 0.5 µg/mL (≈ 1.43 µM)
- MIC [11]: 0.25 µg/mL (≈ 0.715 µM)
- MIC [12]: 0.5 µg/mL (≈ 1.43 µM)
- MIC [13]: 0.5 µg/mL (≈ 1.43 µM)
- MIC [14]: 0.5 µg/mL (≈ 1.43 µM)
- MIC [15]: 0.125 µg/mL (≈ 0.358 µM)
- MIC [16]: 0.25 µg/mL (≈ 0.715 µM)
- MIC [17]: 1 µg/mL (≈ 2.86 µM)
- MIC [18]: 0.25 µg/mL (≈ 0.715 µM)
- MIC [19]: 0.008 µg/mL (≈ 0.0229 µM)
- MIC [20]: 0.5 µg/mL (≈ 1.43 µM)
- MIC [21]: 1 µg/mL (≈ 2.86 µM)
- MIC [22]: 0.008 µg/mL (≈ 0.0229 µM)
- MIC [23]: 0.25 µg/mL (≈ 0.715 µM)
- MIC [24]: 1 µg/mL (≈ 2.86 µM)
- MIC [25]: 1 µg/mL (≈ 2.86 µM)
- MIC [26]: 1 µg/mL (≈ 2.86 µM)
- MIC [27]: 0.5 µg/mL (≈ 1.43 µM)
- MIC50 [28]: 0.008 µg/mL (≈ 0.0229 µM)
- MIC90 [28]: 0.016 µg/mL (≈ 0.0458 µM)
- MIC [29]: 0.25 µg/mL (≈ 0.715 µM)
- MIC [30]: 1 µg/mL (≈ 2.86 µM)
- MIC [31]: 0.5 µg/mL (≈ 1.43 µM)
- MIC [32]: 0.25 µg/mL (≈ 0.715 µM)
- MIC [33]: 0.5 µg/mL (≈ 1.43 µM)
- MIC [34]: 1 µg/mL (≈ 2.86 µM)
- MIC [35]: 0.5 µg/mL (≈ 1.43 µM)
- MIC [36]: 0.5 µg/mL (≈ 1.43 µM)
- MIC [37]: 0.12 µg/mL (≈ 0.343 µM)
- MIC [38]: 1 µg/mL (≈ 2.86 µM)
- MIC [39]: 0.25 µg/mL (≈ 0.715 µM)
- MIC [40]: 0.125 µg/mL (≈ 0.358 µM)
- MIC [41]: 1 µg/mL (≈ 2.86 µM)
- MIC [42]: 0.12 µg/mL (≈ 0.343 µM)
- MIC [43]: 1 µg/mL (≈ 2.86 µM)
- MIC [44]: 0.06 µg/mL (≈ 0.172 µM)
- MIC [45]: 0.5 µg/mL (≈ 1.43 µM)
- MIC50 [46]: 0.06 µg/mL (≈ 0.172 µM)
- MIC90 [46]: 0.25 µg/mL (≈ 0.715 µM)
- MIC50 [47]: 0.25 µg/mL (≈ 0.715 µM)
- MIC90 [47]: 0.5 µg/mL (≈ 1.43 µM)
